RanGTP-Imp inh: disruptors of Ran-importin-beta complex formation – biochemical, FRET, CFP-Ran, YFP-importin-beta, homogeneous, primary screen. AID 2216. inhibition, % (test concentration not listed). 300,000 compounds, 1.1% hits. cell-free CFP-Ran/YFP-importin-beta FRET ratio;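 active = more than half of the replicate wells show a fall in the fluorescence ratio signal beyond about 16%, limit read from the data, passing the limit was not always enough; inconclusive = exactly half of the replicate wells pass the set limit; inactive = fewer than half of replicates pass the limit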;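 note: 0% = DMSO wells and 100% = Ran loaded with GDP instead of GTP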
EBV gp42 inh: EBV gp42 inhibition. Q1HVG2. Fluorescence polarization binding assay, mP read-out. inhibition, % (tested at 21.74 µM). 220,000 compounds, 0.42% hits. AID 1085
MEX-5 binding: C. elegans MEX-5 TCR-2 RNA binding activity; 300,000 compounds, 0.38% hits; MEX-5/FITC-TCR2 RNA binding, fluorescence polarization; active compounds read low; AID 1832; activity score (negative = inhibition of binding), % at 10 µM;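 active = inhibition past about -25% in most replicates, and total fluorescence under double the plate's negative control median, limit read from the data; inconclusive = replicates evenly split on the limit, or fluorescence at least double controls; inactive = too little inhibition in most replicates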;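 note: 0% = DMSO and -100% = 5 µM competing unlabeled TCR2 RNA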
Runt-CBFb FRET: Runt domain-CBFb interaction inhibition; Q01196+Q13951; Cerulean-Runt/Venus-CBFb FRET ratio 530/480, 1 h; inhibition, % at 20 µM; 220,000 compounds, 0.46% hits; AID 1496;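 active = inhibition over about 50% at 20 µM in the single-dose screen, limit read from the data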;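 note: 0% = DMSO wells and 100% = excess unlabeled CBFb competitor control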
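test system = Cerulean-Runt domain fusion protein, energy donor | probe or stimulus = Venus-CBFb binding partner, 100 nM | incubation = two 1 h room-temperature incubations shielded from light | detection = fluorescence energy transfer, 422 nm excitation, 530/480 nm emission | measure = loss of energy transfer signal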
PKD1 inh: blocks activity of human protein kinase D1; inhibition, % (test concentration not listed); PKD1 kinase fluorescence polarization assay; AID 797; 200,000 compounds, 0.056% hits; Q15139
Target sequence (Q15139 whole entry, looked up): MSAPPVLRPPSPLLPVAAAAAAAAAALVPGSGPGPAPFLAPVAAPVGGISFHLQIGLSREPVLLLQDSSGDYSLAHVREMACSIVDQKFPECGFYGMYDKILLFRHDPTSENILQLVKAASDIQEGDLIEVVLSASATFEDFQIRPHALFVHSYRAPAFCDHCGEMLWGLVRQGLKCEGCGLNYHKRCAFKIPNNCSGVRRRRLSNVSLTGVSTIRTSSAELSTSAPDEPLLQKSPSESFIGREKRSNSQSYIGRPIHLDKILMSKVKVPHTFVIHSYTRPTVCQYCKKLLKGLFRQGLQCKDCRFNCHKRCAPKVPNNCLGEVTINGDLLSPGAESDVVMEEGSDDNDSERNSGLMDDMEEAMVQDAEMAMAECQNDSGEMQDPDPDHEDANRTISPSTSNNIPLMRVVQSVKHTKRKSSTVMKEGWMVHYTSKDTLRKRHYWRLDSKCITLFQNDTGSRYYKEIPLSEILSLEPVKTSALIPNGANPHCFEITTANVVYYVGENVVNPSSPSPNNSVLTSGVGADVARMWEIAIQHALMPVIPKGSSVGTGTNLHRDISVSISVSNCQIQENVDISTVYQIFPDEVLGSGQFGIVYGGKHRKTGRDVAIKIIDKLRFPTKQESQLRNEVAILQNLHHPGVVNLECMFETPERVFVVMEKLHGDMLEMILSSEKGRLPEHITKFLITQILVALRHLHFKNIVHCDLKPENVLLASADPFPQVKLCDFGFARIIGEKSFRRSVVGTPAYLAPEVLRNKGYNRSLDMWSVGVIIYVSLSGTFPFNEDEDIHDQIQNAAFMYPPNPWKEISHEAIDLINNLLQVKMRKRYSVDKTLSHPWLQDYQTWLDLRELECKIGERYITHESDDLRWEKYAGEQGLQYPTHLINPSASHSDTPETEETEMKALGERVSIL
Runt-SMMHC FRET: inhibitors of human RUNX1 Runt domain binding to CBFb-SMMHC | Q01196+Q13951 | Cerulean-Runt/Venus-CBFb-SMMHC FRET ratio 530/480, 1 h | inhibition, % at 20 µM | 220,000 compounds, 0.74% hits;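 active = mean inhibition across duplicate retests at 20 µM reaching about 50%, limit read from the data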;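 note: 0% = DMSO wells and 100% = wells with excess untagged CBFb-SMMHC; inhibitors lower the FRET ratio by blocking Runt binding to CBFb-SMMHC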
* hit, by the source's call; i = inactive; ? = inconclusive; . = no result given. In the library only some 2% were active in any assay of this set; here they are far more common. Cut-off read from the data, not from the text of the source, unless noted: active = inhibition above about 50%; inactive = the rest.

SMILES	RanGTP-Imp inh	EBV gp42 inh	MEX-5 binding	Runt-CBFb FRET	PKD1 inh	Runt-SMMHC FRET
O=c1oc2ccccc2cc1-c1nc2c(s1)CCc1ccccc1-2	4	-5	-1	30	-12	6
O=S(=O)(Nc1nc2ccccc2nc1N1CCN(c2ccccn2)CC1)c1ccc(Cl)cc1	.	64*	.	34	0	104*
CCC(=O)N1CCc2cc(Br)cc(S(=O)(=O)N3CCCCC3CC)c21 (stereo not drawn)	8	.	-2	.	.	.
CCOC(=O)c1c2ccc(OCC(=O)N/N=C/c3ccc(C)cc3)cc2n2ccccc12	29*	43	-29*	-4	7	78
CCc1ccccc1NC(=O)CSc1ccsc1[N+](=O)[O-]	-5	43	0	4	-6	-1
COc1ccc(C(CC(=O)N2CCCC2)c2c(OC)cc(OC)c3c(-c4ccccc4)cc(=O)oc23)cc1 (stereo not drawn)	12	82*	4	-3	.	-5
COc1ccc(C)cc1NC(=O)NNC(=O)C(C)Oc1ccc(F)cc1Cl (stereo not drawn)	-1	.	1	.	.	.
COc1ccccc1C(=O)NCC(=O)NNC(=O)C1COc2ccccc2O1 (stereo not drawn)	6	.	1	.	.	.
COc1ccc(C(CC(=O)N2CCCCC2)c2c(OC)cc(OC)c3c(-c4ccccc4)cc(=O)oc23)cc1 (stereo not drawn)	5	34	3	-4	.	-2
Cn1c2ccccc2c(=O)c2cc(C#CC3(O)CCCCC3)ccc21	169*	.	0	.	.	.
CC[n+]1c(C)cc(C)n1-c1ccccc1	-2	-10	3	-1	0	9
CCOc1ccc2nc(N3CCOCC3)nc(C)c2c1	58*	-14	-8	74*	-2	79*
COc1cc(/C=C2\Oc3cc(O)ccc3C2=O)ccc1O	2	-56	20	11	.	78*
CCNC(=S)N1CCCC(C(N)=O)C1 (stereo not drawn)	-2	-2	-1	-1	-10	-2
O=c1[nH]c2ccccc2nc1/C=C/c1ccc(F)cc1	38*	-103	?	16	-2	50
CCOC(=O)C1Nc2ccc(Br)cc2C2C=CCC12 (stereo not drawn)	-1	.	-4	.	.	.
CCOc1ccc(CN(C)C(=O)CNC(=O)c2cc(OC)c(OC)c(OC)c2)cc1	-13	.	-2	.	.	.
Cc1cc(=O)oc2cc(OCC(=O)N3CC(C)OC(C)C3)ccc12 (stereo not drawn)	5	3	0	0	-10	1
Nc1ccc(N)c(C(=O)O)c1	-9	108*	-9	.	.	.
CC(C)(C)C(=O)c1sc2nc(-c3cccs3)cc(C(F)(F)F)c2c1N	-42	9	-74*	-2	3	-102
Cc1ccc(N2C(=O)c3cccc4c(N5CCN(C)CC5)ccc(c34)C2=O)c2cccnc12	i	159*	-58*	-314	5	-214
CC(C)OC(=O)c1c2c(n3ccccc13)C(=O)c1ccccc1C2=O	-50	88*	-31*	-22	-5	-29
Cn1c(=O)cc2c3c(c(N4CCCCC4)ccc31)C(=O)c1ccccc1-2	-10	74*	-40*	-7	.	-15
COc1ccc(C(CC(=O)NCC(OC)OC)NS(=O)(=O)c2ccc(Cl)cc2)cc1 (stereo not drawn)	-1	-15	0	-3	-5	2
N#C/C(=C\C1=C(N2CCOCC2)C(=C/c2cccc([N+](=O)[O-])c2)/CC1)C(=O)Nc1ccccc1F	.	86*	.	-1	-7	-9
SMILES	RanGTP-Imp inh	EBV gp42 inh	MEX-5 binding	Runt-CBFb FRET	PKD1 inh	Runt-SMMHC FRET
C/C(=N\Nc1cc(C)nc(-c2ccccc2O)n1)c1ccccc1O	28*	10	0	1	.	0
CCOC(=O)c1c(NC(=O)CCS(=O)(=O)c2ccccc2)sc2c1CCN(C)C2	126*	.	6	.	.	.
Cc1nn(CC(=O)N2CCC(N3CCCCC3)CC2)c(=O)c2c1sc1ccccc12	2	.	-3	.	.	.
CC(=O)N(C)c1ccc(N=NC2C(=O)N(C(N)=S)N=C2C)cc1 (stereo not drawn)	-3	.	-26*	.	.	.
O=C(CSc1nc(-c2ccc(F)cc2)nc2c1Cc1ccccc1O2)Nc1ccc(C(=O)O)cc1	.	74*	.	43	9	-3
CCOC(=O)c1cc2c(=O)n3cc(C)ccc3nc2n(Cc2cccnc2)c1=N	.	.	.	10	.	42
Nc1[nH]n2c(=O)cc(-c3ccccc3)nc2c1N=Nc1ccc2c(c1)OCO2	0	31	3	12	0	-5
CCc1cc(=O)oc2c(CN3CCN(C)CC3)c(O)ccc12	4	.	1	.	.	.
COc1ccc2nc3ccccc3nc2c1	38*	32	-3	1	9	86*
O=C(N/N=C/C=C/c1ccc([N+](=O)[O-])cc1)c1cccs1	-48	-51	-72*	-36	3	-79
N#CC1=C(N)Oc2ccc3ccc(O)cc3c2C1c1cccnc1 (stereo not drawn)	4	-5	-2	-1	-6	-4
O=C(Nc1ccc2c(c1)OCCO2)C1CCCN(S(=O)(=O)c2cnc[nH]2)C1 (stereo not drawn)	143*	-3	2	-1	6	4
CCc1cc(C(=O)N2CCN(C(=O)c3ccco3)CC2)sc1C	1	.	2	.	.	.
CC(=O)N1CCCC1(C(=O)O)c1ccccc1 (stereo not drawn)	-5	-3	1	-1	.	-1
O=C(c1ccc2c(c1)OCO2)N1CCC(Cc2ccccc2)CC1	0	-9	2	-2	.	-5
COc1ccc(C2C=C(c3ccccc3)Nc3nnnn32)cc1 (stereo not drawn)	0	-16	-7	-23	-5	-137
NC(=O)c1c(NC(=O)Cn2nc(C(=O)O)c3ccccc3c2=O)sc2c1CCCC2	3	53*	2	-1	.	-3
O=C(Nc1ccccc1Oc1cccnc1)C1CCCN(C/C=C/c2ccccc2)C1 (stereo not drawn)	4	.	6	.	.	.
CCOC(=O)N1CCN(C(=O)c2ccccc2Oc2ccccc2)CC1	0	130*	2	-1	-3	-2
CCC1CN(C)C2Cc3c([nH]c4ccccc34)C(=O)CC1C2C(=O)OC (stereo not drawn)	0	7	0	1	.	0
Cc1nc2ccccc2c(=O)n1CCc1ccccc1	1	.	1	.	.	.
CCc1cc2c(C)cc(=O)oc2cc1OC(=O)C1CCCN1C(=O)OC(C)(C)C (stereo not drawn)	4	-2	0	30	2	75*

Screening data: PubChem BioAssay, several laboratories
